Experimental data reported in the RNAGym collection of RNA variant scans (doi:10.1038/nmeth.2970).

B1: NELF-E aptamer (parent)
chain: CCCAACGACUGCCGAGCGAGAUUACGCUUGAGCGCCCCACUGAGGAUGCCCACGGGCGAUUGGGGCACGG

Variants of: B1
Assay: HiTS-RAP
Settings: with NELF-E (Drosophila)
Outline: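 Aptamer DNA templates bearing a T7 promoter and a ter site were sequenced on an Illumina GAIIx flowcell. T7 RNA polymerase then transcribed them in situ, and GST-Tus halted transcription over 30 minutes at 37°C. After a 30-minute room-temperature equilibration with NELF-E-mOrange at 0.064 to 1000 nM in HEPES binding buffer, clusters were imaged, using only the first binding curve. Intensities normalised to sequencing intensity were averaged per sequence and fitted with weighted Hill fits to give Kd, retaining only fits whose variance stayed under 1,000,000.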

Row | Variant | Kd [nM]
1 | U60C | 9.28
2 | G55A G65U | 6.71
3 | G7U G55A | 7.6
4 | U10C C53U | 3.84
5 | C17G C36U | 9.05
6 | A5G A8C | 9.31
7 | A5G A8U | 6.29
8 | A4G U41G | 5.56
9 | U29A U41G | 6.07
10 | A5G G20U | 6.78
11 | C9G G55U | 8.84
12 | U10G C27G | 4.93
13 | U10G C27A | 5.02
14 | A4G G55A | 8.61
15 | A19G A21G | 6.58
16 | A4G G7C | 7.38
17 | U10G G16C | 6.96
18 | C33G U41G | 7.38
19 | A4G U23C | 4.96
20 | A8G U28A | 4.13
21 | A4G C13A | 5.91
22 | C9G G32A | 4.88
23 | A5U C9U | 6.47
24 | U10G G55U | 6.13

Row | Variant | Kd [nM]
25 | U10G G32A | 4.44
26 | A5G C36U | 6.13
27 | A8U A19G | 6.26
28 | U29G G55A | 7.74
29 | G7U U61C | 79
30 | G14A A39U | 31
31 | U10G U23C | 4.23
32 | A4G C37G | 6.99
33 | U29G C35U | 17.1
34 | A8U A15G | 5.78
35 | U29G U61G | 14.4
36 | G7U A8C | 7.45
37 | A24G C37U | 15.3
38 | A4G U61G | 9.81
39 | A19G U29G | 5.87
40 | A19G U29A | 3.96
41 | U41G A59U | 31.7
42 | C17G U23G | 5.45
43 | U10C G64A | 9.5
44 | A8U G62A | 19.2
45 | C9G C17G | 5.43
46 | A31G G64A | 10.8
47 | U23G G55C | 6.97
48 | C9G U61C | 89.2

Row | Variant | Kd [nM]
49 | U22G G55A | 8.23
50 | G11A U41C | 83.6
51 | G14U A21U | 6.73
52 | A5G C12A | 5.04
53 | A5G C12G | 6.02
54 | A4G C38U | 8.59
55 | C25U U41G | 6.6
56 | G7U G14U | 6.73
57 | C17G A43G | 9.66
58 | A5U A46G | 34.6
59 | G7U G56U | 7.83
60 | A4G U29G | 5.5
61 | A21G A24G | 6.42
62 | A4G G34C | 10.8
63 | A24G U61A | 34.7
64 | A24G U61C | 76.4
65 | A4G G32A | 5.33
66 | A15G U29G | 5.98
67 | A5G G16A | 6.56
68 | A5G G16U | 7.42
69 | G14U G16U | 7.62
70 | G62U | 7.51
71 | G62C | 48.2
72 | G18U U23G | 6.43

Row | Variant | Kd [nM]
73 | C12G C13U | 5.88
74 | A8G A15G | 6.29
75 | C27U U29G | 4.7
76 | G7U A39G | 11.4
77 | G14A C17U | 5.62
78 | A4U G14U | 6.79
79 | A4U G14A | 6
80 | A19G A24G | 6.18
81 | C50G | 6.31
82 | U23G G45A | 19.3
83 | G7U A21U | 5.79
84 | G11U A21U | 5.9
85 | U41A C66U | 85.7
86 | C13G A46U | 87.3
87 | C9G A67U | 8.77
88 | G7A G14U | 6.75
89 | U22G G34A | 8.31
90 | C13G G34A | 8.12
91 | C6G G44A | 61
92 | U41G G55U | 7.2
93 | C13G A21U | 5.52
94 | U28A U29G | 4.82
95 | U22G C37U | 12.7
96 | A8U A46G | 50

Row | Variant | Kd [nM]
97 | A8U G44U | 25.7
98 | U29G A31G | 6.61
99 | U23G U28G | 7.22
100 | C12A C13G | 5.33
101 | A15U G16U | 8.03
102 | G7U A19G | 6.23
103 | A8G C49U | 16.8
104 | G16U G30A | 4.95
105 | A5G U41G | 6.23
106 | A4G C57G | 7.07
107 | A5U | 5.66
108 | A15U A19G | 9.2
109 | A5G U10A | 4.67
110 | G14A U29G | 5.42
111 | U29G G48A | 11.3
112 | A8U U28A | 5.05
113 | G16U C57U | 8.22
114 | C13G A15G | 6.03
115 | U10G G26U | 5.07
116 | G11U U61C | 64.3
117 | A24G G56A | 11.9
118 | U10C U29G | 6.02
119 | C13U A52G | 3.79
120 | G16U G20U | 7.39

Row | Variant | Kd [nM]
121 | U10G U47A | 10.8
122 | C9G A21U | 6.36
123 | G7C U10G | 6.28
124 | A4G A67C | 5.34
125 | A4G A67U | 6.47
126 | C13A G20U | 7.23
127 | A4U U61A | 22.7
128 | G14A C53U | 4.16
129 | G30A U41G | 5.12
130 | C17G U28C | 8.7
131 | G7A U22G | 7
132 | G7U A31G | 7.34
133 | C9G A24G | 5.84
134 | U10G C35G | 6.33
135 | A59G G64A | 44.7
136 | G7U C36U | 7.87
137 | A5U A31G | 7.03
138 | C13U | 4.41
139 | U10G G18U | 5.3
140 | C49A | 20.6
141 | C13G U23G | 5.29
142 | A8U A31U | 7.11
143 | A5U U29C | 8.32
144 | A5U U29G | 5.91

Row | Variant | Kd [nM]
145 | C6G C40G | 8.23
146 | C13G G16U | 6.25
147 | U61A A67U | 49.7
148 | G14U | 5.68
149 | G14A | 4.94
150 | A4G C50U | 14.2
151 | A4G C50A | 17.7
152 | C6G C25G | 5.65
153 | A19G G30A | 4.57
154 | A4G A5C | 6.45
155 | A4G A5G | 5.81
156 | U10C C13G | 5.55
157 | A8G A52G | 4.33
158 | A8G A52U | 15.5
159 | C12G G63U | 13.7
160 | G7U G34A | 7.85
161 | U41G A52U | 16.4
162 | U29G G54A | 13.1
163 | C6G C49U | 20.2
164 | G11U C17U | 5.76
165 | A8G C12G | 5.74
166 | A5G C9G | 5.97
167 | A5U G14A | 6.18
